The list is not random: actives were taken first. Their share in the collection is about 2.9%.
Wee1 degr inh = Wee1 degradation inhibitors, primary screen, cell-based, HeLa, Wee1K328M-luciferase, luminescence. Wee1-like protein kinase (Homo sapiens), P30291. HeLa Luc-Wee1K328M stability; 100% = proteasome inhibitor MG132 effect. reporter increase, % at 5 µM. actives 1.2% (n = 220,000);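 active means activation above the mean of all tested compounds plus 3 SD, set per screening run, cut at about 8.8% in these data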;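 further: cells exposed to compound for 20 h before luminescence read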
Target sequence (P30291 whole entry K328M): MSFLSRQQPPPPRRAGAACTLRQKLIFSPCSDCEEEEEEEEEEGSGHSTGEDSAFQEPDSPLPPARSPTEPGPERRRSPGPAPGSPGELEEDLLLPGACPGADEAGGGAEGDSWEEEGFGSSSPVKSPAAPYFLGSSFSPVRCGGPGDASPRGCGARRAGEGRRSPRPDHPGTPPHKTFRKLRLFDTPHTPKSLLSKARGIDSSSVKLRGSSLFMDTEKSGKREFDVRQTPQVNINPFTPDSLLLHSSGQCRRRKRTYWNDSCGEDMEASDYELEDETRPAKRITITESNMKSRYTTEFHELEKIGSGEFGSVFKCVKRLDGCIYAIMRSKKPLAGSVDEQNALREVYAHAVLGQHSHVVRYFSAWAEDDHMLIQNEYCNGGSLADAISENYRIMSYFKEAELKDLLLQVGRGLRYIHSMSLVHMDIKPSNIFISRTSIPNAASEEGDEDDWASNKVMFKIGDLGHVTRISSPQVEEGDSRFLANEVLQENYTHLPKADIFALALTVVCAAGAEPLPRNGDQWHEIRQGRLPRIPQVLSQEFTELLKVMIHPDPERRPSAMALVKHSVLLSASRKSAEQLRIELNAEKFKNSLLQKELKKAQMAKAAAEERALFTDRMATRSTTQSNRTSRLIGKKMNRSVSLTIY
RanGTP-Imp inh = inhibitors of RanGTP-importin-beta interaction, primary screen, biochemical, FRET, CFP-Ran, YFP-importin-beta, homogeneous; Ran GTPase (GTP-bound) - importin-beta complex; cell-free CFP-Ran/YFP-importin-beta FRET ratio; inhibition, % (no concentration beside the values); actives 1.1% (n = 300,000);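 active means more than half of the replicate wells show a fall in the fluorescence ratio signal beyond about 16%, limit read from the data, passing the limit was not always enough; inconclusive means exactly half of the replicate wells pass the set limit; inactive means fewer than half of replicates pass the limit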
AI-2 QS modul = Vibrio harveyi AI-2 quorum sensing modulators, primary screen, JMH597 strain, luminescence/OD600 ratio; Vibrio harveyi JMH597 AI-2 luminescence/OD600 ratio, 9 h; active compounds read low; strain lacks LuxN and CqsS sensors; 0 = neutral-control median; activity change, % at 7.5 µM; actives 0.4% (n = 300,000); in the data active means activity change below about -75%, passing the limit was not always enough; inconclusive means no clear call, values can overlap the other calls;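 further: luminescence divided by OD600 gain over 9 h not by final OD600 alone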
Runt-CBFb FRET = inhibitors of RUNX1 Runt–CBFb binding, primary screen, biochemical, FRET, Cerulean-Runt, Venus-CBFb, uHTS | Cerulean-Runt/Venus-CBFb FRET ratio 530/480, 1 h | inhibition, % at 20 µM | Runt-related transcription factor 1 (Homo sapiens) + Core-binding factor subunit beta … | AID 1496, 2009 | actives 0.46% (n = 220,000);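 active means inhibition over about 50% at 20 µM in the single-dose screen, limit read from the data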
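Assay system: Cerulean-tagged RUNX1 Runt domain (FRET donor) fusion protein / Amount: 100 nM each of Venus-CBFb and Cerulean-Runt domain / Medium: Tris buffer pH 7.5 with salts and BSA / Also added: Venus-CBFb 100 nM / Schedule: 1 h complex formation plus 1 h compound treatment, room temperature / Signal: FRET fluorescence / Read-out: loss of energy transfer signal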
Runt-SMMHC FRET = inhibitors of RUNX1 Runt–CBFb-SMMHC binding, primary screen, biochemical, FRET, Cerulean-Runt, Venus-CBFb-SMMHC, uHTS | Runt-related transcription factor 1 (Homo sapiens) + Core-binding factor subunit beta … | Cerulean-Runt/Venus-CBFb-SMMHC FRET ratio 530/480, 1 h | inhibition, % at 20 µM | actives 0.74% (n = 220,000) | AID 1434, 2008;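 active means mean inhibition across duplicate retests at 20 µM reaching about 50%, limit read from the data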;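 further: inhibitors lower the FRET ratio by blocking Runt binding to CBFb-SMMHC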
proKLK7 act = proKLK7 zymogen activators, primary screen, biochemical, fluorescence intensity | Kallikrein-7 (Homo sapiens), P49862 | actives 0.9% (n = 370,000) | activation, % at 7 µM | purified proKLK7, EDANS-DABCYL substrate fluorescence; 100% is mature enzyme control, 0% vehicle;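 active means activation above the mean of all tested compounds plus 3 SD, computed per campaign excluding outliers beyond control limits, cut at about 13% in these data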
Wee1 degr conf = Wee1 degradation inhibitors, confirmation, cell-based, HeLa, Wee1K328M-luciferase, luminescence, triplicate; shares compounds with Wee1 degr inh; HeLa Luc-Wee1K328M degradation; vehicle 0%, proteasome-blocked wells 100%; activation, % at 5 µM; actives 4% (n = 1,100); AID 1410, 2008; in the data active means activation above about 8.9%
Numbers stand for hits.

How did Cn1c(=O)c2cc(NC(=O)CCc3cccc(Cl)c3)ccc2n1Cc1cccc(C(F)(F)F)c1 do in these assays?
proKLK7 act: inactive

How did O=C(NCC1CCCO1)c1cccc2ccccc12 (configuration not stated) do in these assays?
RanGTP-Imp inh: inactive; AI-2 QS modul: inactive; proKLK7 act: inactive

What do the screens show for `Cc1ccc2oc(/N=C(\N)NC(=O)C(C)(C)C)nc2c1`?
Wee1 degr inh: inactive; RanGTP-Imp inh: inactive; AI-2 QS modul: inactive; Runt-CBFb FRET: inactive; Runt-SMMHC FRET: inactive; proKLK7 act: inactive

How did CC(=O)c1cc2c(C)c(C(=O)c3ccccc3)oc2cc1O do in these assays?
Wee1 degr inh: 11.8; RanGTP-Imp inh: inactive; AI-2 QS modul: inactive; Runt-CBFb FRET: inactive; Runt-SMMHC FRET: inactive; proKLK7 act: inactive; Wee1 degr conf: inactive

How did COc1ncccc1-c1ccc2nncn2c1 do in these assays?
proKLK7 act: inactive

How did CCCCCCCC1(C)NC(=O)N(c2ccccc2)N1 (configuration not stated) do in these assays?
Wee1 degr inh: 14; RanGTP-Imp inh: inactive; AI-2 QS modul: inactive; Runt-SMMHC FRET: inactive; proKLK7 act: inactive; Wee1 degr conf: inactive

Results for CC1CC(=O)Nc2ccccc2N1C(=O)CSc1nnnn1C(C)C (configuration not stated) ?
proKLK7 act: inactive

What do the screens show for `O=C(C1=C[C@@H](c2coc3ccccc3c2=O)C[C@@H](OCc2ccc(CO)cc2)O1)N1CCN(Cc2ccc3c(c2)OCO3)CC1`?
Wee1 degr inh: 22.9; RanGTP-Imp inh: inactive; AI-2 QS modul: inactive; Runt-CBFb FRET: inactive; Runt-SMMHC FRET: inactive; proKLK7 act: inactive; Wee1 degr conf: inactive

What do the screens show for `O=C(O)/C=C/c1cnn(-c2ccccc2)c1`?
Wee1 degr inh: 15; RanGTP-Imp inh: inactive; AI-2 QS modul: inactive; Runt-CBFb FRET: inactive; Runt-SMMHC FRET: inactive; proKLK7 act: inactive; Wee1 degr conf: inactive

What do the screens show for `C/C(N)=C(/C#N)C(=O)CSc1nnnn1-c1ccc(C)cc1`?
Wee1 degr inh: inactive; RanGTP-Imp inh: inactive; AI-2 QS modul: inactive; Runt-CBFb FRET: inactive; Runt-SMMHC FRET: inactive; proKLK7 act: inactive

Results for CCS(=O)(=O)c1nc(S(=O)(=O)c2ccc(Cl)cc2)c(NCc2ccccn2)s1 ?
Wee1 degr inh: inactive; RanGTP-Imp inh: inactive; AI-2 QS modul: inactive; Runt-CBFb FRET: inactive; Runt-SMMHC FRET: inactive; proKLK7 act: inactive

Results for CCN1CCN(c2nc(Nc3ccc(OC)cc3)nc(N)c2[N+](=O)[O-])CC1 ?
Wee1 degr inh: 12; RanGTP-Imp inh: inactive; AI-2 QS modul: inactive; Runt-CBFb FRET: inactive; Runt-SMMHC FRET: inactive; proKLK7 act: inactive; Wee1 degr conf: inactive

How did COC(=O)Cc1c(C)c2ccc(OC(C)C)cc2oc1=O do in these assays?
Wee1 degr inh: inactive; RanGTP-Imp inh: inactive; AI-2 QS modul: inactive; Runt-CBFb FRET: inactive; Runt-SMMHC FRET: inactive; proKLK7 act: inactive

Results for O=C([C@@H]1C[C@H]1c1ccccc1)N1CCC(Oc2cccnc2)CC1 ?
proKLK7 act: inactive

Results for COc1ccc(CNc2ccc(S(=O)(=O)N3CCN(C)CC3)cn2)cc1OC ?
RanGTP-Imp inh: inactive; AI-2 QS modul: inactive; proKLK7 act: inactive

Results for CCOc1cccc(N(C(=O)Cc2cccs2)C(C(=O)NC2CCCCC2)c2cccn2C)c1 (configuration not stated) ?
Wee1 degr inh: 11.3; RanGTP-Imp inh: inactive; AI-2 QS modul: inactive; Runt-CBFb FRET: inactive; Runt-SMMHC FRET: inactive; proKLK7 act: inactive; Wee1 degr conf: 9.6

What do the screens show for `CCOC(=O)Cn1c(C(C)=O)nc2ccccc21`?
Wee1 degr inh: 11.7; RanGTP-Imp inh: inactive; AI-2 QS modul: inactive; Runt-CBFb FRET: inactive; Runt-SMMHC FRET: inactive; proKLK7 act: inactive; Wee1 degr conf: inactive

How did CC1=Nc2ccccc2/C1=C\c1nc(-c2ccc(C(F)(F)F)cc2)oc1O do in these assays?
Wee1 degr inh: inactive; RanGTP-Imp inh: inactive; AI-2 QS modul: inactive; Runt-CBFb FRET: inactive; Runt-SMMHC FRET: inactive; proKLK7 act: inactive

Results for COCCNc1c(-c2ccc(OC)c(OC)c2)nc2ccc(Cl)cn12 ?
Wee1 degr inh: inactive; RanGTP-Imp inh: inactive; AI-2 QS modul: inactive; proKLK7 act: inactive

What do the screens show for `CC(C)C1OC2(C)OC(=N)C1(C#N)C(C#N)(C#N)C2c1ccccc1` (configuration not stated)?
Wee1 degr inh: 17.2; RanGTP-Imp inh: 31.6; AI-2 QS modul: inactive; Runt-CBFb FRET: inactive; Runt-SMMHC FRET: 63.2; proKLK7 act: inactive; Wee1 degr conf: inactive

What do the screens show for `CCOC(=O)N1CCN(C(=O)C[C@H]2C[C@@]3(C(=O)OC)C(=C[C@H](C(C)C)O[C@@H]3C3CC3)N(Cc3ccc(Cl)cc3Cl)C2=O)CC1`?
proKLK7 act: inactive

Results for CCOC(=O)c1cc2c(nc1N)CCCC2 ?
Wee1 degr inh: inactive; RanGTP-Imp inh: inconclusive; AI-2 QS modul: inactive; Runt-CBFb FRET: inactive; Runt-SMMHC FRET: inactive; proKLK7 act: inactive

What do the screens show for `Cc1ccc(C(=O)O)cc1NC(=O)CSc1ncnc2sc3c(c12)CCC3`?
Wee1 degr inh: inactive; RanGTP-Imp inh: inactive; AI-2 QS modul: inactive; Runt-CBFb FRET: inactive; Runt-SMMHC FRET: inactive; proKLK7 act: inactive

Results for CCCCn1c(N)c(N(CC)C(=O)c2cc(OC)cc(OC)c2)c(=O)[nH]c1=O ?
Wee1 degr inh: 11; RanGTP-Imp inh: inactive; AI-2 QS modul: inactive; Runt-CBFb FRET: inactive; Runt-SMMHC FRET: inactive; proKLK7 act: inactive; Wee1 degr conf: inactive

What do the screens show for `COc1cccc(CNC(=O)[C@H]2CCCN2C(=O)[C@H]2CCCN2C(=O)c2ccccc2C(F)(F)F)c1`?
proKLK7 act: inactive

Results for Cc1ccc(C2OC3=C(C(=O)CC(C)(C)C3)C(N)=C2C#N)o1 (configuration not stated) ?
Wee1 degr inh: 15; RanGTP-Imp inh: inactive; AI-2 QS modul: inactive; Runt-CBFb FRET: inactive; Runt-SMMHC FRET: inactive; proKLK7 act: inactive; Wee1 degr conf: inactive

Screening data as filed in PubChem.
